# Source: PubChem BioAssay
# The source made the active and inactive calls.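 Rule for the calls, unless noted: active = GFP response above 150% of the DMSO level; inconclusive = fewer than 70 events counted for a yeast strain; inactive = the rest.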
# Key:
# [1] = RPL19A-GFP modulators, yeast TOR pathway, confirmation, cell-based, S. cerevisiae, flow cytometry, cherry picks, mother/daughter gates (AID 2270;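 active = GFP response below 50% of the DMSO control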); conditions: S. cerevisiae RPL19A-GFP strain, 3 h, at 10 µM, stronger effect = lower value, 100 = same GFP as DMSO wells
# [2] = LAP4-GFP expression modulators in yeast, confirmation, cell-based, cherry picks, flow cytometry, mother/daughter gates (AID 2271;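 active = GFP response above 150% of the DMSO control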;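 note: ratio of sample to DMSO plate mean so 100% equals DMSO level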); conditions: S. cerevisiae LAP4-GFP strain, 3 h, at 10 µM, stronger effect = higher value, 100 means same as DMSO control
# Summary of the method: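 Test system: GFP-fusion yeast strain / Amount: 0.2 OD600 cells / Buffer or medium: SC medium / Dosing: 10 µM single dose / Incubation: compound exposure 3 h at 30 °C, end-over-end rotation / Detection: HT flow cytometry, GFP fluorescence channel / Evaluation: median GFP fluorescence as percent of plate-mean DMSO wells / Control set: DMSO-only negative wells, rapamycin 400 ng/mL positive wells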
# [3] = modulators of MEP2-GFP levels in yeast, confirmation, S. cerevisiae, flow cytometry GFP, cherry picks (AID 2272;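 active = GFP response above 150% of the DMSO control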;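 note: ratio of well signal to plate DMSO mean so 100% equals DMSO level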); conditions: S. cerevisiae MEP2-GFP strain, 3 h, at 10 µM, stronger effect = higher value
# [4] = AGP1-GFP expression modulators, hit retest, confirmation, cell-based, flow cytometry, S. cerevisiae, cherry picks (AID 2273);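 note: median GFP channel fluorescence over the whole cell population gate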; conditions: S. cerevisiae AGP1-GFP strain, 3 h, at 10 µM
# [5] = modulators of CIT2-GFP expression in yeast, confirmation, S. cerevisiae, GFP fusion, cherry picks, mother/daughter gates (AID 2274); conditions: S. cerevisiae CIT2-GFP strain, flow cytometry, 3 h, at 10 µM, stronger effect = higher value
# [6] = measured here: daughter cell gate
# [7] = measured here: mother cell gate
# [8] = measured here: daughter cell gate response
# [9] = measured here: mother cell gate response
Structure (SMILES),GFP response vs DMSO [1],"GFP response vs DMSO [1, 6]","GFP response vs DMSO [1, 7]",GFP response relative to DMSO [2],"GFP response relative to DMSO [2, 8]","GFP response relative to DMSO [2, 9]",GFP response vs DMSO [3],"GFP response, % of DMSO [4]","GFP response, % of DMSO [5]","GFP response, % of DMSO [5, 6]","GFP response, % of DMSO [5, 7]"
O/C=c1\ccc2cccc3nc(C(F)(F)F)nc1c23,111% (inactive),111%,110%,172% (active),167%,178%,269% (active),108% (inactive),179% (active),171%,181%
COC(=O)c1ccc(/C=N\NC(=O)c2ccc(C)cc2Cl)cc1,98.6% (inactive),98.9%,96.7%,95.4% (inactive),94.4%,95.1%,102% (inactive),96.4% (inactive),103% (inactive),105%,99.7%
Nc1ccc(S(=O)(=O)c2ccccc2)nc1,103% (inactive),104%,104%,99.8% (inactive),98.7%,99.3%,104% (inactive),95.7% (inactive),95.2% (inactive),94.8%,94.4%
COc1cccc(/C=N/NC(=O)CCC(=O)Nc2ccc(Br)cc2)c1,98.9% (inactive),100%,98%,90.6% (inactive),92.9%,90.3%,108% (inactive),100% (inactive),98.6% (inactive),101%,99.3%
Clc1ccc(-c2nnnn2-c2ccc(Cl)cc2)cc1,101% (inactive),102%,100%,97.7% (inactive),102%,96.4%,99.3% (inactive),95.9% (inactive),100% (inactive),101%,99.3%
O=C(c1ccc([N+](=O)[O-])o1)N1CCN(c2nc3c(F)cc(F)cc3s2)CC1,80.1% (inactive),78%,67.5%,250% (active),169%,232%,197% (active),102% (inactive),142% (inactive),108%,121%
COc1ccc(-c2cc(=O)n(-c3nc4ccccc4[nH]3)[nH]2)cc1,98.6% (inactive),101%,99.3%,117% (inactive),119%,113%,103% (inactive),98% (inactive),95.9% (inactive),97.4%,94.4%
CCOC(=O)c1c(C)[nH]c(C)c1C(=O)COC(=O)c1cc2ccccc2cc1O,96.2% (inactive),97.3%,94.8%,106% (inactive),104%,109%,103% (inactive),103% (inactive),98.4% (inactive),96.8%,96.7%
CN(C)c1ccc(/C=C/c2cc[n+](C)cc2)cc1,111% (inactive),109%,109%,160% (active),168%,159%,215% (active),109% (inactive),149% (inactive),129%,134%
O=C(Oc1oc(-c2ccco2)nc1C=Nc1ccccc1)c1ccoc1,99.6% (inactive),99.8%,96.9%,198% (active),172%,198%,108% (inactive),98.2% (inactive),98.6% (inactive),103%,91.5%
O=C1c2cccc3cccc(c23)C(=O)N1c1cccnc1,100% (inactive),102%,101%,85% (inactive),86.4%,85.5%,98.3% (inactive),98.7% (inactive),99.7% (inactive),105%,98.5%
CCOC(=O)c1sc(NC(=O)c2ccco2)nc1-c1ccccc1,97.8% (inactive),96.4%,96.7%,96.5% (inactive),94.4%,98.4%,103% (inactive),100% (inactive),98.6% (inactive),97.6%,99.3%
O=[N+]([O-])c1ccc(N2N=C(c3ccco3)CC2c2ccccc2)cc1 (stereo not drawn),104% (inactive),104%,97.7%,107% (inactive),104%,108%,131% (inactive),99.8% (inactive),105% (inactive),105%,103%
COc1ccccc1C(=O)NNC(=S)NC(=O)c1cccs1,116% (inactive),126%,107%,225% (active),181%,202%,128% (inactive),89.6% (inactive),121% (inactive),124%,108%
Cc1nn(C)c(C)c1N1C(=O)c2cccc3c(Br)ccc(c23)C1=O,103% (inactive),102%,103%,136% (inactive),137%,134%,207% (active),112% (inactive),148% (inactive),152%,141%
COCc1nnc(NC(=O)c2ccc(S(=O)(=O)N3CCCCCC3)cc2)o1,105% (inactive),99.8%,105%,105% (inactive),97.5%,107%,107% (inactive),101% (inactive),97.3% (inactive),97.4%,96.8%
Cc1c(Br)cc(C(=O)O)c(C)c1C,94.4% (inactive),94.7%,88%,101% (inactive),101%,102%,94.7% (inactive),97.1% (inactive),97.3% (inactive),95.6%,99.3%

Structure (SMILES),GFP response vs DMSO [1],"GFP response vs DMSO [1, 6]","GFP response vs DMSO [1, 7]",GFP response relative to DMSO [2],"GFP response relative to DMSO [2, 8]","GFP response relative to DMSO [2, 9]",GFP response vs DMSO [3],"GFP response, % of DMSO [4]","GFP response, % of DMSO [5]","GFP response, % of DMSO [5, 6]","GFP response, % of DMSO [5, 7]"
CCOc1ccc(C(=O)/C=C/c2ccccc2C(F)(F)F)cc1,98.2% (inactive),96.9%,99%,97.9% (inactive),99.2%,96.1%,100% (inactive),99.1% (inactive),104% (inactive),105%,103%
CCCc1[nH]nc2c1C(c1cccc(OC)c1)C(C#N)=C(N)O2 (stereo not drawn),103% (inactive),101%,103%,98.2% (inactive),95.9%,97.3%,105% (inactive),98.6% (inactive),102% (inactive),97.4%,103%
Cc1cccc(Sc2ccc([N+](=O)[O-])cc2[N+](=O)[O-])n1,102% (inactive),100%,102%,97.4% (inactive),100%,98.3%,104% (inactive),101% (inactive),100% (inactive),101%,99.8%
COc1ccc(/C=C2/C(=O)ON=C2c2ccccc2)cc1OC,102% (inactive),107%,99.2%,101% (inactive),102%,99.5%,102% (inactive),101% (inactive),102% (inactive),106%,95.6%
Cc1cc(C=C2C(=O)c3ccccc3C2=O)c(C)n1-c1cccc(C(=O)O)c1,100% (inactive),101%,101%,96.1% (inactive),98.2%,95.1%,101% (inactive),100% (inactive),112% (inactive),110%,113%
Cc1ccc(NC(=O)c2ccccc2O)cc1,103% (inactive),102%,102%,100% (inactive),95%,99.5%,110% (inactive),101% (inactive),104% (inactive),106%,99.1%
CC(=O)Nc1cccc(C(=O)/C=C/c2ccc(C)cc2)c1,95.8% (inactive),96.8%,95.1%,117% (inactive),115%,120%,110% (inactive),102% (inactive),103% (inactive),103%,102%
COc1ccc(N2CCN(C(=O)c3ccc(OCC4CCCO4)cc3)CC2)cc1 (stereo not drawn),99.2% (inactive),98.8%,98.3%,99.5% (inactive),101%,98.4%,99% (inactive),99.8% (inactive),100% (inactive),101%,99.3%
Cc1cc(NCCN2CCOCC2)n2nc(C)c(-c3ccc(Cl)cc3)c2n1,97.1% (inactive),97%,95.8%,106% (inactive),101%,109%,108% (inactive),98.4% (inactive),100% (inactive),99.3%,99.3%
CCOc1ccccc1N1CCN(C(=O)c2cccc(-c3ccc(O)cc3)c2)CC1,97% (inactive),96.7%,97.3%,98.7% (inactive),95.6%,102%,102% (inactive),92.4% (inactive),96.5% (inactive),94.8%,94.4%
COC(=O)c1ccc(C(=O)NC(=S)Nc2ccc3nc(SC)sc3c2)cc1,97.8% (inactive),97.6%,98.3%,90% (inactive),90.4%,91%,101% (inactive),102% (inactive),103% (inactive),93.7%,105%
Cc1n[nH]c(C)c1N1C(=O)c2cccc3cc(Br)cc(c23)C1=O,95.2% (inactive),95.9%,97%,99.5% (inactive),99.1%,99.4%,99% (inactive),105% (inactive),102% (inactive),101%,99.3%
Cc1ccn2c(NC(=O)c3ccco3)c(-c3ccccc3)nc2c1,98.6% (inactive),100%,96.6%,96.7% (inactive),96%,96.1%,107% (inactive),94.8% (inactive),103% (inactive),103%,101%
CCS(=O)(=O)N1N=C(c2ccc(NS(C)(=O)=O)cc2)CC1c1ccccc1 (stereo not drawn),99.8% (inactive),98.4%,99%,101% (inactive),104%,99.5%,108% (inactive),106% (inactive),101% (inactive),103%,103%
O=C1Nc2ccccc2/C1=C\C(=O)c1ccccc1,99% (inactive),96.4%,91.9%,228% (active),180%,236%,128% (inactive),103% (inactive),109% (inactive),110%,104%
COCCCN1C(=O)C2C(C(=O)Nc3cc(C)cc(C)c3)C3C=CC2(O3)C1C(=O)NC1CCCCC1 (stereo not drawn),100% (inactive),101%,101%,95% (inactive),100%,98.3%,102% (inactive),96.7% (inactive),112% (inactive),105%,114%
